Data published in ChEMBL document CHEMBL1125740, “Heterocyclic quinones. 17. A new in vivo active antineoplastic drug: 6,7-bis(1-aziridinyl)-4-[[3-(N,N-dimethylamino)propyl]amino]-5,8- quinazolinedione” (J Med Chem, 1991).
Several values for one entry are separate records, joined by “and”; a condition that tells them apart may be missing. Equal entries are not always repeated.

Tests used:
B16 [1] = assay: Compound was evaluated in vivo for antitumor activity against B16 melanoma after injecting the compound intravenously for optimal dose; assay type: functional, Mus musculus
In short: (§1)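 30-60 mg tumor fragments implanted sc by trocar on day 0 into C57Bl/6-derived hosts (B16) or C3H/He-derived hosts (16/C). Drug given iv on days 6, 9 and 13 (B16) or 6, 9 and 12 (16/C), 10 mice per group. Tumors measured by caliper. T/C % taken from median tumor burden of treated vs control groups on day 15 (B16) or day 14 (16/C). Body weight change per mouse recorded at nadir.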

B16 [2] = assay: Compound was evaluated in vivo for antitumor activity against B16 melanoma 1 after injecting the compound intravenously for median tumor burden; assay type: functional, Mus musculus
[3] = Compound was evaluated in vivo for antitumor activity against Glasgow osteogenic sarcoma after injecting the compound intravenously for change in body weight.; assay type: functional, Mus musculus
In short: (§2)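 Glasgow osteogenic sarcoma in C57Bl/6-derived hosts: 30-60 mg fragments implanted sc by trocar on day 0. Drug given iv on days 3, 6 and 9, 7 mice per group. Tumors measured by caliper. Median tumor burden recorded on day 10. Body weight change per mouse recorded at nadir. Toxicity-related deaths counted.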

[4] = Compound was evaluated in vivo for antitumor activity against Glasgow osteogenic sarcoma after injecting the compound intravenously for optimal dose; assay type: functional, Mus musculus; in short: as §2
M5076 [5] = assay: Compound was evaluated in vivo for antitumor activity against M5076 after injecting the compound intravenously for median tumor burden; assay type: functional, Mus musculus
M5076 [6] = assay: Compound was evaluated in vivo for antitumor activity against M5076 after injecting the compound intravenously for total dose.; assay type: functional, Mus musculus
L1210 [7] = assay: Compound was evaluated in vivo for antitumor activity after intraperitoneal administration against L1210(935) for mortality range at an optimal dose of 0.4 mg/kg/injection at 1-4 day schedule.; assay type: functional, Mus musculus
In short: (§3)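 L1210 leukemia, maintained in DBA/2 mice, was given ip as 10⁵ cells on day 0 to F1 hybrid or strain-of-origin mice over 18 g, in groups of 8. Dosing was ip from day 1, and mortality was checked daily. Median day of death counts dying mice only. %ILS = 100×(treated − control median day of death)/control median. Tumor-free survivors were counted on day 60. Weight change is g/mouse at nadir.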

L1210 [8] = assay: Compound was evaluated in vivo for antitumor activity after intraperitoneal administration against L1210(935) for median day of death at an optimal dose of 0.1 mg/kg/injection at 1-4 day schedule.; assay type: functional, Mus musculus; in short: as §3
L1210 [9] = assay: Compound was evaluated in vivo for antitumor activity after intraperitoneal administration against L1210(935) for tumor free survivors at an optimal dose of 1 mg/kg/injection at 1 day schedule.; assay type: functional, Mus musculus; in short: as §3
L1210 [10] = assay: Compound was evaluated in vivo for antitumor activity after intraperitoneal administration against L1210(935)for change in body weight at an optimal dose of 0.5 mg/kg/injection at 1,4,7,11day schedule.; assay type: functional, Mus musculus; in short: as §3
L1210 [11] = assay: Compound was evaluated in vivo for antitumor activity after intraperitoneal administration against L1210(935) for total dose at an optimal dose of 0.25 mg/kg/injection at 1,4,7,11day schedule.; assay type: functional, Mus musculus; in short: as §3
L1210 [12] = assay: Compound was evaluated in vivo for antitumor activity after intraperitoneal administration against L1210(935)for % increase in life span at an optimal dose of 0.125 mg/kg/injection at 1,4,7,11day schedule.; assay type: functional; conditions: Mus musculus, L1210, ip; in short: as §3
P388 [13] = assay: Compound was evaluated in vivo for antitumor activity after intraperitoneal administration against P388 (1313) for mortality range at an optimal dose of 0.5 mg/kg/injection; assay type: functional, Mus musculus
P388 [14] = assay: Compound was evaluated in vivo for antitumor activity after intraperitoneal administration against P388 (1313) for total dose at an optimal dose of 0.25 mg/kg/injection; assay type: functional, Mus musculus
P388 [15] = assay: Compound was evaluated in vivo for antitumor activity after intraperitoneal administration against P388/L-PAM(14) for mortality range at an optimal dose of 0.2 mg/kg/injection at 1,2,3,4 day schedule.; assay type: functional, Mus musculus
P388 [16] = assay: Compound was evaluated in vivo for antitumor activity after intraperitoneal administration against P388/L-PAM(14) for tumor free survivors at an optimal dose of 0.25 mg/kg/injection at 1,4,7,11 day schedule.; assay type: functional, Mus musculus
P388 [17] = assay: Compound was evaluated in vivo for antitumor activity after intraperitoneal administration against P388 (1303) for total dose at an optimal dose of 0.75 mg/kg/injection; assay type: functional, Mus musculus
P388 [18] = assay: Compound was evaluated in vivo for antitumor activity after intraperitoneal administration against P388 (1303) for tumor free survivors at an optimal dose of 0.75 mg/kg/injection on day 60; assay type: functional, Mus musculus
P388 [19] = assay: Compound was evaluated in vivo for antitumor activity after intraperitoneal administration against P388/L-PAM(14) for change in body weight at an optimal dose of 0.1 mg/kg/injection at 1,2,3,4 day schedule.; assay type: functional, Mus musculus
P388 [20] = assay: Compound was evaluated in vivo for antitumor activity after intraperitoneal administration against P388/L-PAM(14) for change in body weight at an optimal dose of 0.5 mg/kg/injection at 1,4,7,11 day schedule.; assay type: functional, Mus musculus
P388 [21] = assay: Compound was evaluated in vivo for antitumor activity after intraperitoneal administration against P388/L-PAM(14) for total dose at an optimal dose of 1 mg/kg/injection; assay type: functional, Mus musculus
P388 [22] = assay: Compound was evaluated in vivo for antitumor activity after intraperitoneal administration against P388/L-PAM(14) for change in body weight at an optimal dose of 0.4 mg/kg/injection at 1,2,3,4 day schedule.; assay type: functional, Mus musculus
P388 [23] = assay: Compound was evaluated in vivo for antitumor activity after intraperitoneal administration against P388 (1313) for median day of death at an optimal dose of 1 mg/kg/injection; assay type: functional, Mus musculus
P388 [24] = assay: Compound was evaluated in vivo for antitumor activity after intraperitoneal administration against P388/L-PAM(14) for % increase in life span at an optimal dose of 0.1 mg/kg/injection at 1,2,3,4 day schedule.; assay type: functional; conditions: Mus musculus, P388, ip
P388 [25] = assay: Compound was evaluated in vivo for antitumor activity after intraperitoneal administration against P388 (1313) for tumor free survivors at an optimal dose of 0.4 mg/kg/injection; assay type: functional, Mus musculus
P388 [26] = assay: Compound was evaluated in vivo for antitumor activity after intraperitoneal administration against P388 (1313) for tumor free survivors at an optimal dose of 1 mg/kg/injection on day 60; assay type: functional, Mus musculus
P388 [27] = assay: Compound was evaluated in vivo for antitumor activity after intraperitoneal administration against P388 (1313) for median day of death at an optimal dose of 0.5 mg/kg/injection; assay type: functional, Mus musculus
P388 [28] = assay: Compound was evaluated in vivo for antitumor activity after intraperitoneal administration against P388 (1313) for change in body weight at an optimal dose of 0.5 mg/kg/injection; assay type: functional, Mus musculus
P388 [29] = assay: Compound was evaluated in vivo for antitumor activity after intraperitoneal administration against P388 (1313) for change in body weight at an optimal dose of 1 mg/kg/injection; assay type: functional, Mus musculus
P388 [30] = assay: Compound was evaluated in vivo for antitumor activity after intraperitoneal administration against P388 (1313) for median day of death at an optimal dose of 0.25 mg/kg/injection; assay type: functional, Mus musculus
[31] = Compound was evaluated in vivo for antitumor activity against mammary adenocarcinoma 16/C after injecting the compound intravenously for change in body weight.; assay type: functional, Mus musculus; in short: as §1
P388 [32] = assay: Compound was evaluated in vivo for antitumor activity after intraperitoneal administration against P388 (1313) for mortality range at an optimal dose of 0.4 mg/kg/injection; assay type: functional, Mus musculus

Which results are given for CN(C)CCCNc1ncnc2c1C(=O)C(N1CC1)=C(N1CC1)C2=O?
Optimal dose (B16 [1]): 0.4 mg/kg and 0.2 mg/kg; Tumor burden (B16 [2]): 27.8; Change in body weight [3]: 0.6 g mouse-1; Optimal dose [4]: 0.36 mg/kg; Tumor burden (M5076 [5]): 29; Total dose (M5076 [6]): 4 mg/kg; Mortality (L1210 [7]): 20 days; Median day of death (L1210 [8]): 14; Survivors (L1210 [9]): 0; Change in body weight (L1210 [10]): 1.1 g mouse-1; Total dose (L1210 [11]): 1 mg/kg; ILS at 0.125 mg/kg (L1210 [12]): 18%; Mortality (P388 [13]): 30 days; Optimal dose (P388 [14]): 1 mg/kg; Mortality (P388 [15]): 20 days; Survivors (P388 [16]): 0; Optimal dose (P388 [17]): 0.75 mg/kg; Survivors (P388 [18]): 0; Change in body weight (P388 [19]): 0.5 g mouse-1; Change in body weight (P388 [20]): 0.7 g mouse-1; Total dose (P388 [21]): 1 mg/kg; g/mouse (P388 [22]): 0.9; Median day of death (P388 [23]): 19; ILS at 0.1 mg/kg (P388 [24]): 0%; Survivors (P388 [25]): 1; Survivors (P388 [26]): 0; Median day of death (P388 [27]): 25; Change in body weight (P388 [28]): 0 g mouse-1; Change in body weight (P388 [29]): -0.5; Median day of death (P388 [30]): 19; Change in body weight [31]: 0.5 g mouse-1 and 1 g mouse-1; Mortality (P388 [32]): 39 days
